# Reference: ChEMBL document CHEMBL2424551, “Synthesis, in vitro evaluation and molecular modelling of naphthalimide analogue as anticancer agents” (2013)
# Columns and labels:
# Format in all cases: functional
# SK-MEL-2 = test: Growth inhibition of human SK-MEL-2 cells at 10 uM after 48 hrs by SRB assay; details: SK-MEL-2, 48 h, read-out: GI
# How it was run: (§1)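 Cells grown in RPMI 1640 with 5% FBS and 2 mM L-glutamine, plated at 5000–40,000 cells/well by doubling time and preincubated 24 h (37 °C, 5% CO2); a time-zero plate is TCA-fixed. Single dose added, then 48 h incubation. Fixed with cold TCA, stained with 0.4% SRB, dye solubilized in 10 mM Tris base, absorbance at 515 nm; percent growth vs time-zero and untreated control.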
# SNB-19 = test: Growth inhibition of human SNB19 cells at 10 uM after 48 hrs by SRB assay; details: SNB-19, 48 h, read-out: GI
# How it was run: (§2)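 NCI 60-cell-line screen with a single 10 µM dose. Cells are grown in RPMI 1640 with 5% FBS and 2 mM L-glutamine, plated at 5000–40,000 cells/well according to doubling time, and preincubated 24 h at 37 °C, 5% CO2; time-zero plates are TCA-fixed at that point. Drug exposure is 48 h. Adherent cells are fixed with cold TCA, stained with 0.4% SRB in 1% acetic acid and read at 515 nm. Percent growth is calculated relative to time-zero and untreated controls and reported as GI%.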
# CCRF-CEM = test: Growth inhibition of human CCRF-CEM cells at 10 uM after 48 hrs by SRB assay; details: read-out: GI; how it was run: as §1
# SF-295 = test: Growth inhibition of human SF295 cells at 10 uM after 48 hrs by SRB assay; details: SF-295, 48 h, read-out: GI; how it was run: as §1
# Malme-3M = test: Growth inhibition of human MALME-3M cells at 10 uM after 48 hrs by SRB assay; details: read-out: GI; how it was run: as §1
# NCI-H322M = test: Growth inhibition of human NCI-H322M cells at 10 uM after 48 hrs by SRB assay; details: read-out: GI; how it was run: as §1
# MDA-MB-435 = test: Growth inhibition of human MDA-MB-435 cells at 10 uM after 48 hrs by SRB assay; details: MDA-MB-435, 48 h, read-out: GI; how it was run: as §1
# SW-620 = test: Growth inhibition of human SW620 cells at 10 uM after 48 hrs by SRB assay; details: SW-620, 48 h, read-out: GI; how it was run: as §2
# HOP-62 = test: Growth inhibition of human HOP62 cells at 10 uM after 48 hrs by SRB assay; details: HOP-62, 48 h, read-out: GI; how it was run: as §1
# HCT-116 = test: Growth inhibition of human HCT116 cells at 10 uM after 48 hrs by SRB assay; details: HCT-116, 48 h, read-out: GI; how it was run: as §1
# SF-539 = test: Growth inhibition of human SF539 cells at 10 uM after 48 hrs by SRB assay; details: SF-539, 48 h, read-out: GI; how it was run: as §1
# MDA-MB-231 = test: Growth inhibition of human MDA-MB-231 cells at 10 uM after 48 hrs by SRB assay; details: MDA-MB-231, 48 h, read-out: GI; how it was run: as §1
# SNB-75 = test: Growth inhibition of human SNB75 cells at 10 uM after 48 hrs by SRB assay; details: SNB-75, 48 h, read-out: GI; how it was run: as §2
# OVCAR-5 = test: Growth inhibition of human OVCAR5 cells at 10 uM after 48 hrs by SRB assay; details: OVCAR-5, 48 h, read-out: GI; how it was run: as §1
# HOP-92 = test: Growth inhibition of human HOP92 cells at 10 uM after 48 hrs by SRB assay; details: HOP-92, 48 h, read-out: GI; how it was run: as §1
# NCI-H460 = test: Growth inhibition of human NCI-H460 cells at 10 uM after 48 hrs by SRB assay; details: NCI-H460, 48 h, read-out: GI; how it was run: as §1
# UACC-257 = test: Growth inhibition of human UACC257 cells at 10 uM after 48 hrs by SRB assay; details: UACC-257, 48 h, read-out: GI; how it was run: as §2
# NCI-H23 = test: Growth inhibition of human NCI-H23 cells at 10 uM after 48 hrs by SRB assay; details: NCI-H23, 48 h, read-out: GI; how it was run: as §1
# [1] = Growth inhibition of human HCC2998 cells at 10 uM after 48 hrs by SRB assay; details: HCC 2998, 48 h, read-out: GI; how it was run: as §1
# SR = test: Growth inhibition of human SR cells at 10 uM after 48 hrs by SRB assay; details: read-out: GI; how it was run: as §2
# MOLT-4 = test: Growth inhibition of human MOLT4 cells at 10 uM after 48 hrs by SRB assay; details: MOLT-4, 48 h, read-out: GI; how it was run: as §1
# UO-31 = test: Growth inhibition of human UO31 cells at 10 uM after 48 hrs by SRB assay; details: UO-31, 48 h, read-out: GI; how it was run: as §2
# PC-3 = test: Growth inhibition of human PC3 cells at 10 uM after 48 hrs by SRB assay; details: PC-3, 48 h, read-out: GI; how it was run: as §1
# SN12C = test: Growth inhibition of human SN12C cells at 10 uM after 48 hrs by SRB assay; details: read-out: GI; how it was run: as §2
# U-251 = test: Growth inhibition of human U251 cells at 10 uM after 48 hrs by SRB assay; details: U-251, 48 h, read-out: GI; how it was run: as §2
# CAKI-1 = test: Growth inhibition of human Caki1 cells at 10 uM after 48 hrs by SRB assay; details: CAKI-1, 48 h, read-out: GI; how it was run: as §1
# K562 = test: Growth inhibition of human K562 cells at 10 uM after 48 hrs by SRB assay; details: K562, 48 h, read-out: GI; how it was run: as §1
# NCI-H226 = test: Growth inhibition of human NCI-H226 cells at 10 uM after 48 hrs by SRB assay; details: NCI-H226, 48 h, read-out: GI; how it was run: as §1
# HL-60(TB) = test: Growth inhibition of human HL-60(TB) cells at 10 uM after 48 hrs by SRB assay; details: HL-60, 48 h, read-out: GI
# How it was run: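 Single-concentration pass across the 60-line panel in RPMI 1640 with 5% FBS. Cells preincubated 24 h, then exposed 48 h at 37 °C, 5% CO2. Read by SRB staining with absorbance at 515 nm. Percent growth is taken relative to time-zero and untreated controls and reported as percent growth inhibition (GI %).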
# BT-549 = test: Growth inhibition of human BT549 cells at 10 uM after 48 hrs by SRB assay; details: BT-549, 48 h, read-out: GI; how it was run: as §1
# ACHN = test: Growth inhibition of human ACHN cells at 10 uM after 48 hrs by SRB assay; details: read-out: GI; how it was run: as §1
# RPMI-8226 = test: Growth inhibition of human RPMI8226 cells at 10 uM after 48 hrs by SRB assay; details: RPMI-8226, 48 h, read-out: GI; how it was run: as §1
# A498 = test: Growth inhibition of human A498 cells at 10 uM after 48 hrs by SRB assay; details: A498, 48 h, read-out: GI; how it was run: as §1
# MCF7 = test: Growth inhibition of human MCF7 cells at 10 uM after 48 hrs by SRB assay; details: MCF7, 48 h, read-out: GI; how it was run: as §1
Structure (SMILES),inhibition of growth at 10 µM (SK-MEL-2),inhibition of growth at 10 µM (SNB-19),inhibition of growth at 10 µM (CCRF-CEM),inhibition of growth at 10 µM (SF-295),inhibition of growth at 10 µM (Malme-3M),inhibition of growth at 10 µM (NCI-H322M),inhibition of growth at 10 µM (MDA-MB-435),inhibition of growth at 10 µM (SW-620),inhibition of growth at 10 µM (HOP-62),inhibition of growth at 10 µM (HCT-116),inhibition of growth at 10 µM (SF-539),inhibition of growth at 10 µM (MDA-MB-231),inhibition of growth at 10 µM (SNB-75),inhibition of growth at 10 µM (OVCAR-5),inhibition of growth at 10 µM (HOP-92),inhibition of growth at 10 µM (NCI-H460),inhibition of growth at 10 µM (UACC-257),inhibition of growth at 10 µM (NCI-H23),inhibition of growth at 10 µM [1],inhibition of growth at 10 µM (SR),also measured
O=c1c2cccc3c(N4CCOCC4)ccc(c32)c2nc3ccccc3n12,< 20%,< 20%,< 20%,< 20%,< 20%,< 20%,< 20%,< 20%,< 20%,< 20%,< 20%,< 20%,20.9%,< 20%,40.8%,< 20%,< 20%,23.1%,26.8%,< 20%,inhibition of growth at 10 µM (MOLT-4): < 20%; inhibition of growth at 10 µM (UO-31): 34.1%; inhibition of growth at 10 µM (PC-3): < 20%; inhibition of growth at 10 µM (SN12C): < 20%; inhibition of growth at 10 µM (U-251): < 20%; inhibition of growth at 10 µM (CAKI-1): 30.4%; inhibition of growth at 10 µM (K562): < 20%; inhibition of growth at 10 µM (NCI-H226): < 20%; inhibition of growth at 10 µM (HL-60(TB)): < 20%; inhibition of growth at 10 µM (BT-549): < 20%; inhibition of growth at 10 µM (ACHN): < 20%; inhibition of growth at 10 µM (RPMI-8226): < 20%; inhibition of growth at 10 µM (A498): < 20%; inhibition of growth at 10 µM (MCF7): 76%
O=c1c2cccc3c(Nc4ccc(Br)cn4)ccc(c32)c2nc3ccccc3n12,< 20%,< 20%,< 20%,< 20%,< 20%,22.1%,< 20%,< 20%,< 20%,< 20%,< 20%,33.8%,56%,< 20%,37.6%,< 20%,< 20%,< 20%,25.2%,47.1%,inhibition of growth at 10 µM (MOLT-4): < 20%; inhibition of growth at 10 µM (UO-31): 47.9%; inhibition of growth at 10 µM (PC-3): 23.3%; inhibition of growth at 10 µM (SN12C): < 20%; inhibition of growth at 10 µM (U-251): < 20%; inhibition of growth at 10 µM (CAKI-1): < 20%; inhibition of growth at 10 µM (K562): < 20%; inhibition of growth at 10 µM (NCI-H226): < 20%; inhibition of growth at 10 µM (HL-60(TB)): < 20%; inhibition of growth at 10 µM (BT-549): < 20%; inhibition of growth at 10 µM (ACHN): < 20%; inhibition of growth at 10 µM (RPMI-8226): 43.8%; inhibition of growth at 10 µM (A498): < 20%; inhibition of growth at 10 µM (MCF7): 95.8%
